A selection: hits, their analogues and other compounds. The true share with any hit is near 3.5%.
RGS4 block = human RGS4 inhibition. P49798. HEK293 M3R/RGS4 inducible, Fluo-4 calcium flux; stronger effect = higher value; triggered by carbachol at its EC20. hit rate 0.45% among 310,000. B-score at 10 µM. AID 463165;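 active = B-score, a plate-corrected calcium signal, over three deviations above library mean, with baseline fluorescence within five deviations of library mean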;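 note: RGS4 expression induced by doxycycline in cells with stable M3 receptor; B-score is computed from the integrated fluorescence ratio over baseline after carbachol; higher B-score means a larger calcium signal and so more RGS4 inhibition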
Target sequence (P49798 whole entry, looked up): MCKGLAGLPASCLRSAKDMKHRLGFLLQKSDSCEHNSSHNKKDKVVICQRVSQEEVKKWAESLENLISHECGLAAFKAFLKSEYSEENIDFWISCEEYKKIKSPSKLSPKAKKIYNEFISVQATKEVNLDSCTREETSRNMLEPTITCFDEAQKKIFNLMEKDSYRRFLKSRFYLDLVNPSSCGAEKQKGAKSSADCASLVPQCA
MrgX1 PAM = allosterically activates human MrgX1 receptor signaling; B-score at 10 µM; AID 588675; MrgX1-HEK293, Fluo-4 calcium flux, FDSS; stronger effect = higher value; hit rate 0.63% among 310,000; Q96LB2;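 active = plate-corrected calcium response at least 3 library SD above typical, normal starting fluorescence, not activating the receptor alone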;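 note: compound read alongside a low EC10 to EC30 dose of BAM8-22 agonist; peak minus trough fluorescence over baseline measured at the second addition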
Target sequence (Q96LB2 whole entry, looked up): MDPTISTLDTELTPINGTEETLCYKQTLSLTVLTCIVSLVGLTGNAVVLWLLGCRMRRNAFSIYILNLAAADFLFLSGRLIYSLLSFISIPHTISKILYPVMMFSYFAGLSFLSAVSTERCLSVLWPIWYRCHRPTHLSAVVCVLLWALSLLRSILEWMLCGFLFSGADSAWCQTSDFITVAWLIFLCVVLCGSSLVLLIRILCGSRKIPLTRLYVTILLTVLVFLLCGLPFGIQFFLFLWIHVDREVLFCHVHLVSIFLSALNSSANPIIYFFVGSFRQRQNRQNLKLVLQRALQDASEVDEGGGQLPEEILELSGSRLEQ
MrgX1 agonist = agonists of human MrgX1 receptor. Q96LB2. MrgX1-HEK293 cells, Fluo-4 calcium fluorescence, agonist mode; stronger effect = higher value. B-score at 10 µM. hit rate 0.44% among 310,000. AID 588627;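 active = calcium response B-score plate-corrected fluorescence ratio at least 3 library SD, with starting fluorescence B-score inside 5 SD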
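System: HEK293 cells stably expressing human MrgX1 receptor; Dosing: test compound in the initial addition of three; Schedule: overnight plating, then 30 min 37 °C plus 30 min room-temperature dye loading; Detection: kinetic calcium dye fluorescence, Fluo-4 NW; Controls: per-plate positive and negative controls for Z′ factor.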
RGS4 pot = RGS4 potentiation or activation. HEK293 M3R/inducible RGS4, carbachol calcium flux Fluo4; stronger effect = lower value. B-score at 10 µM. hit rate 0.92% among 310,000. AID 463111;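 active = B-score of the integrated calcium signal more than 4 SD below the library mean, with starting fluorescence not abnormally high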;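 note: negative B-score means reduced calcium response which marks RGS4 activation or potentiation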
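Assay system: HEK293 FlpIn-TREx cells, stable M3R, doxycycline-inducible RGS4 / Probe or stimulus: carbachol, ECmax concentration / Times: overnight RGS4 induction, 30 min dye load 37 °C, 20 min compound RT / Signal: kinetic calcium fluorescence imaging with Fluo4-AM dye, 2 µM / Measure: Agonist-evoked peak-minus-minimum fluorescence over baseline, integrated ratio, B score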
MrgX1 antag = human MrgX1 receptor antagonism, primary screen; Q96LB2; MRGX1-HEK293 calcium flux, Fluo-4, BAM8-22 antagonism; stronger effect = lower value; B-score at 10 µM; hit rate 1.3% among 310,000;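 active = calcium-response B-score plate-corrected more than 3 library SD below zero, starting fluorescence within 5 deviations, no agonist response on first addition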;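 note: peak minus trough fluorescence over baseline after final BAM8-22 challenge near maximal dose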
MrgX1 ant reconf = confirmation of human MrgX1 receptor antagonists; shares compounds with MrgX1 antag; MrgX1-HEK293, BAM8-22 calcium flux, Fluo-4; stronger effect = lower value; remaining BAM8-22 calcium response % of control (stronger effect = lower value), % at 10 µM; hit rate 19% among 2,300; AID 602420;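 active = remaining agonist calcium response no higher than 100% minus 3 SD of agonist-only control wells, with starting fluorescence near control levels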;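 note: agonist BAM8-22 given at a near maximal EC90 to ECmax level; peak minus minimum fluorescence divided by baseline after agonist addition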
HEK293 Ca flux = activity in parental HEK293 cells lacking MrgX1; shares compounds with MrgX1 antag; Fluo-4 calcium fluorescence, FDSS; fluorescence ratio F(max-min)/F0 at 10 µM; hit rate 2% among 4,000; AID 624111;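 active = duplicate-averaged calcium fluorescence ratio at least three times the standard deviation of buffer wells, a nonspecific response in parental cells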
HEK293 Ca counter = counter-screen for MrgX1 allosteric activators: effect in parental HEK293 cells. parental HEK293 calcium flux, Fluo-4 fluorescence ratio; stronger effect = higher value. AID 624114. fluorescence ratio F(max-min)/F0 at 10 µM. hit rate 0.4% among 4,000. shares compounds with MrgX1 antag;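 active = calcium fluorescence ratio, averaged over duplicates, at least 3 SD of the buffer-well ratio, meaning a nonspecific response in receptor-free cells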;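 note: untransfected parental HEK293 lacking MrgX1 used as counterscreen for MrgX1 allosteric activators; fluorescence change taken during the second addition on a kinetic imager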
HEK293 Ca cntr2 = activity in parental HEK293 cells lacking MrgX1 receptor; hit rate 8.7% among 4,000; shares compounds with MrgX1 antag; fluorescence ratio F(max-min)/F0 at 10 µM; Fluo-4 calcium fluorescence (FDSS); stronger effect = higher value; AID 624115;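 active = calcium fluorescence ratio at least three times the spread of buffer wells, meaning a non-specific response in parental cells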
Numbers stand for hits; – = inactive; · = not tested or not shown.

SMILES	RGS4 block	MrgX1 PAM	MrgX1 agonist	RGS4 pot	MrgX1 antag	MrgX1 ant reconf	HEK293 Ca flux	HEK293 Ca counter	HEK293 Ca cntr2
OC1CCN(c2c3c(nc4cc(-c5cccc(F)c5)nn24)CCCC3)CC1	–	–	–	–	–	·	·	·	·
CCOc1ccc(NC(=O)Cc2ccc(NC3=NC4CS(=O)(=O)CC4S3)cc2)cc1 (stereo not given)	–	–	–	–	–	·	·	·	·
CCCNC(=O)C(NS(=O)(=O)c1cccc2nsnc12)c1ccccc1 (stereo not given)	–	–	–	–	-6.9	–	–	–	–
O=C(C1=C[C@H](c2ccccc2)C[C@H](OCc2ccc(CO)cc2)O1)N1CCOCC1	–	–	–	–	–	·	·	·	·
O/N=C/c1cn(-c2ccccc2)nc1-c1ccccc1	–	–	–	–	–	·	·	·	·
CC1=C(C#N)CCC(=O)N1Cc1ccc(C)cc1	–	–	–	–	-7.7	–	–	–	–
CCS(=O)(=O)N1CCC(C(=O)NCc2ccc(OC)cc2)CC1	–	–	–	–	-6.3	–	–	–	–
Cc1ccc(C(=O)N2CCCC(CCC(=O)N3CCN(c4ccccn4)CC3)C2)cn1 (stereo not given)	–	–	–	–	–	·	·	·	·
Clc1ccc(C(c2ccccc2)N2CCNCC2)cc1 (stereo not given)	–	–	–	–	-6.3	–	–	–	–
CN(CCN1CCOCC1)C(=O)CC1C(=O)NCCN1Cc1ccccc1F (stereo not given)	–	–	–	–	-8.6	–	–	–	–
CCOC(=O)c1cnn(-c2ccc(C)cc2)c1N	–	–	–	–	-4.7	–	–	–	–
CCc1ccc(C(=O)COC(=O)CNC(=O)c2cccs2)cc1	–	–	–	–	-6.2	–	–	–	–
CC(=O)N1CCc2cc(Br)cc(S(=O)(=O)NCCCN3CCC(C)CC3)c21	·	–	–	·	–	·	·	·	·
Fc1ccc(NC(=S)Nc2cccnc2)cc1Cl	–	–	–	–	-5.57	–	–	–	–
Cc1n[nH]c(C)c1CCc1nc2c3ccccc3nc(SCC(=O)Nc3ccccc3F)n2n1	–	–	–	–	-6.98	–	–	–	–
Cc1ccc(C)c(NC(=S)N2CCN(CCO)CC2)c1	–	–	–	–	-4.8	–	–	–	–
N#Cc1ccsc1NC(=O)CCc1ccccc1	–	–	–	–	–	·	·	·	·
CCOC(=O)c1ccc(NC(=O)c2nc[nH]c2C(=O)N2CCC(C)CC2)cc1	–	–	–	–	–	·	·	·	·
Oc1ccc(/C=N/N2CCN(C3c4ccccc4-c4ccccc43)CC2)cc1O	–	–	–	–	–	·	·	·	·
COc1ccccc1NC(=O)CN1CCN(CC(=O)Nc2ccc(S(N)(=O)=O)cc2)CC1	–	–	–	–	-7.6	–	–	–	–
CCn1ccc(C(=O)Nc2ncc(C)s2)n1	–	–	–	–	-5.4	–	–	–	–
Clc1ccccc1Cn1nnc2c(NCC3CC3)ncnc21	–	–	–	–	-7.5	–	–	–	–
Cc1ccc(NS(=O)(=O)c2ccc(C(=O)N3CCN(c4ncccn4)CC3)cc2)cc1	–	–	–	–	-5.4	–	–	–	–
CN(/N=C/c1cc([N+](=O)[O-])ccc1O)c1ccccc1	–	–	–	–	–	·	·	·	·
COc1cc2cc(CN(Cc3nnnn3Cc3ccco3)C3CCCCC3)c(=O)[nH]c2cc1OC	–	–	–	–	–	·	·	·	·
COc1ccc(CC(O)COS(N)(=O)=O)cc1 (stereo not given)	–	–	–	–	–	·	·	·	·
CC1=CC2=NC(=O)/C(=C\c3ccc(OC(=O)c4ccco4)cc3)C(=N)N2O1	–	–	–	–	–	·	·	·	·
CCOC(=O)C1CCCN(CC(=O)Nc2cccc(C(C)=O)c2)C1 (stereo not given)	–	–	–	–	–	·	·	·	·

Source: PubChem BioAssay (Johns Hopkins Ion Channel Center)
